Measured values from ChEMBL document CHEMBL3259658, “Discovery of BI 224436, a Noncatalytic Site Integrase Inhibitor (NCINI) of HIV-1” (ACS Med Chem Lett, 2014).

How the values were obtained:
[1] = system: Human immunodeficiency virus 1; assay: Antiviral activity against HIV1 HxB2 harboring integrase A124/T125 mutant by cell based luciferase reporter gene assay; assay type: functional, organism-based; conditions: Human immunodeficiency virus 1, HxB2
Method in brief: (§1)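 Cell-based luciferase reporter gene assay of HIV-1 replication. Virus was HxB2 (IN A124/T125), wild-type NL4.3 (T124/T125), or recombinant NL4.3 carrying IN variants A124/T125, A124/A125, N124/T125, N124/A125 or T124/A125 (T125A). EC50 is the mean of at least two experiments. Where three or more experiments were run, relative SD was 12–43%.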

[2] = Half life in human liver microsomes; assay type: ADME
[3] = system: Human immunodeficiency virus 1; assay: Antiviral activity against HIV1 NL4.3 harboring integrase T125A mutant by cell based luciferase reporter gene assay in presence of 50% human serum; assay type: functional; design: reference not given here
Method in brief: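 Luciferase reporter gene assay with recombinant NL4.3 carrying the IN T125A substitution. […] Each value is the mean of at least two experiments.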

[4] = system: Human immunodeficiency virus 1; assay: Antiviral activity against HIV1 NL4.3 harboring integrase T124/A125 mutant by cell based luciferase reporter gene assay; assay type: functional, organism-based; conditions: Human immunodeficiency virus 1, NL4.3; method in brief: as §1
[5] = target: T1, Human immunodeficiency virus type 1 integrase (Human immunodeficiency virus 1, UniProt Q7ZJM1); assay: Binding affinity to HIV1 integrase by displacement assay; conditions: read-out: Kd(app)
T1 sequence (Q7ZJM1 whole entry): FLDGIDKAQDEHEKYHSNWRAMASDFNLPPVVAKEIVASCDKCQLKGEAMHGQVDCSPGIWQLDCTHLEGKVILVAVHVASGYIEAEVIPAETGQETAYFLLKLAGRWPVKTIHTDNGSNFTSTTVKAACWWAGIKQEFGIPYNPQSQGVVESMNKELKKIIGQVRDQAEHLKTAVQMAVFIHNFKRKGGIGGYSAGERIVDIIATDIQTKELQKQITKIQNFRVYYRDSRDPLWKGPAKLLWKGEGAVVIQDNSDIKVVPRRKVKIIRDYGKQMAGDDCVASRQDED
Method in brief: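 The displacement assay against HIV-1 integrase gives the value as an apparent dissociation constant (Kd-app).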

[6] = target: T1, Human immunodeficiency virus type 1 integrase; assay: Inhibition of HIV1 integrase by LTR cleavage assay
[7] = system: Human immunodeficiency virus 1; assay: Antiviral activity against HIV1 NL4.3 harboring integrase A124/T125 mutant by cell based luciferase reporter gene assay; assay type: functional, organism-based; conditions: Human immunodeficiency virus 1, NL4.3; method in brief: as §1
[8] = system: Human immunodeficiency virus 1; assay: Antiviral activity against HIV1 NL4.3 harboring integrase A124/A125 mutant by cell based luciferase reporter gene assay; assay type: functional, organism-based; conditions: Human immunodeficiency virus 1, NL4.3; method in brief: as §1
[9] = Solubility of the compound at pH 6.8; assay type: physicochemical; conditions: buffer
Method in brief: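 Solubility was measured at pH 6.8 on the amorphous powder form of the compound.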

[10] = Apparent permeability across human Caco2 cells; assay type: ADME, cell-based; conditions: Caco-2
Cytochrome P450 3A4 = Cytochrome P450 3A4 (Homo sapiens, UniProt P08684); assay: Inhibition of CYP3A4 (unknown origin); assay type: ADME
Cytochrome P450 3A4, sequence (P08684 whole entry): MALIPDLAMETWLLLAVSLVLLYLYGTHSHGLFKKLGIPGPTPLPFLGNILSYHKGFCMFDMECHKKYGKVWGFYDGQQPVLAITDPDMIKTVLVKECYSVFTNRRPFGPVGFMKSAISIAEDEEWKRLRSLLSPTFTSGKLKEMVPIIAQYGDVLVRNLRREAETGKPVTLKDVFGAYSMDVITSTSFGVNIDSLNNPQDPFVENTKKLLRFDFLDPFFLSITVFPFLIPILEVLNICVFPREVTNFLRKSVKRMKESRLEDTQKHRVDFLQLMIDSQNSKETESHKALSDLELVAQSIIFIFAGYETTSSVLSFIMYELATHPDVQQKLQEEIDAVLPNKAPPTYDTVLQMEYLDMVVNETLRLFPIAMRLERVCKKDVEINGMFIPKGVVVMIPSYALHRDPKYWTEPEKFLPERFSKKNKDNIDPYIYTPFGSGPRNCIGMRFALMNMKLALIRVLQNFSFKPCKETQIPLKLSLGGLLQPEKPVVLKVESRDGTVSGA

[11] = Half life in rat liver microsomes; assay type: ADME
[12] = system: Human immunodeficiency virus 1; assay: Antiviral activity against HIV1 NL4.3 harboring integrase N124/A125 mutant by cell based luciferase reporter gene assay; assay type: functional, organism-based; conditions: Human immunodeficiency virus 1, NL4.3; method in brief: as §1
[13] = Half life in rat at 0.2 mg/kg, iv and 0.4 mg/kg, po; assay type: ADME, organism-based; conditions: in vivo
[14] = system: Human immunodeficiency virus 1; assay: Antiviral activity against HIV1 NL4.3 harboring integrase N124/T125 mutant by cell based luciferase reporter gene assay; assay type: functional, organism-based; conditions: Human immunodeficiency virus 1, NL4.3; method in brief: as §1
[15] = system: Human immunodeficiency virus 1; assay: Antiviral activity against HIV1 NL4.3 harboring integrase T124/T125 mutant by cell based luciferase reporter gene assay; assay type: functional, organism-based; conditions: Human immunodeficiency virus 1, NL4.3; method in brief: as §1
Cytochrome P450 2D6 = Cytochrome P450 2D6 (Homo sapiens, UniProt P10635); assay: Inhibition of CYP2D6 (unknown origin); assay type: ADME
Cytochrome P450 2D6, sequence (P10635 whole entry): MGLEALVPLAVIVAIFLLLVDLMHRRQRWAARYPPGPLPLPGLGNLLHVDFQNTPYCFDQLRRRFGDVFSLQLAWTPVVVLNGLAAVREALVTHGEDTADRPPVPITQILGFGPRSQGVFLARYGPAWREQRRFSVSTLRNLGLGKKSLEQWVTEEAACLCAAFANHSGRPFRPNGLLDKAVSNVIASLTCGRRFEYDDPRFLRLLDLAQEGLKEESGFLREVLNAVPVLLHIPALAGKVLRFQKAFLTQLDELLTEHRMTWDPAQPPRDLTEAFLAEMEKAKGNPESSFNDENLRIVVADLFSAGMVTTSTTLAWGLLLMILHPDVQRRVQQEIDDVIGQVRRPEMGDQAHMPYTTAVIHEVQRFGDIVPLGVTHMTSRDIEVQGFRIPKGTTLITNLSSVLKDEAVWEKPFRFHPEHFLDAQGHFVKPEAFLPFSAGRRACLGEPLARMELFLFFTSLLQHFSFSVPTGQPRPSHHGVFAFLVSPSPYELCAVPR

[16] = Oral bioavailability in rat at 0.4 mg/kg; assay type: ADME, organism-based; conditions: in vivo
[17] = system: Human immunodeficiency virus 1; assay: Ratio of EC50 for HIV1 NL4.3 harboring integrase T124/A125 mutant to EC50 for HIV1 HxB2 harboring integrase A124/T125 mutant

SMILES | EC50 [1] | EC50 [4] | Kd [5] | other results
Cc1ccc2c(-c3ccc4c5c(ccnc35)CCO4)c([C@H](OC(C)(C)C)C(=O)O)c(C)nc2c1 | 6 nM | 21 nM | – | half-life [2]: 3.5 h; fold change (FC) [3]: 4.7
Cc1ccc2nc(C)c([C@H](OC(C)(C)C)C(=O)O)c(-c3ccc(Cl)cc3)c2c1 | 27 nM | 160 nM | 48 nM | –
Cc1nc2ccc(Br)cc2c(-c2ccc(Cl)cc2)c1C(C)C(=O)O (configuration not stated) | 13000 nM | – | – | IC50 [6]: 310 nM
Cc1nc2ccccc2c(-c2ccc(Cl)cc2)c1[C@H](OC(C)(C)C)C(=O)O | 23 nM | 110 nM | 49 nM | –
Cc1nc2cc(F)ccc2c(-c2ccc(Cl)cc2)c1[C@H](OC(C)(C)C)C(=O)O | 26 nM | 91 nM | 68 nM | –
Cc1ccc2c(-c3ccc(Cl)cc3)c([C@H](OC(C)(C)C)C(=O)O)c(C)nc2c1 | 13 nM | 130 nM | 40 nM | half-life [2]: 0.417 h; fold change (FC) [3]: 25
Cc1nc2cc(Cl)ccc2c(-c2ccc(Cl)cc2)c1[C@H](OC(C)(C)C)C(=O)O | 31 nM | 120 nM | 140 nM | –
Cc1ccc2c(-c3ccc4c(c3Cl)NCCO4)c([C@H](OC(C)(C)C)C(=O)O)c(C)nc2c1 | – | 29 nM | – | half-life [2]: 1.08 h; fold change (FC) [3]: 15
CCCC(C(=O)O)c1c(C)nc2ccc(Br)cc2c1-c1ccc(Cl)cc1 (configuration not stated) | 920 nM | – | – | IC50 [6]: 77 nM
Cc1nc2ccc(Br)cc2c(-c2ccc(Cl)cc2)c1CC(=O)O | 16000 nM | – | – | IC50 [6]: 270 nM
Cc1nc2ccccc2c(-c2ccc3c4c(ccnc24)CCO3)c1[C@H](OC(C)(C)C)C(=O)O [BI-224436] | 11 nM | – | – | EC50 [7]: 11 nM; EC50 [8]: 11 nM; solubility [9]: > 850 µg/mL; Papp [10]: 14 ×10⁻⁶ cm/s; IC50 (Cytochrome P450 3A4): 23000 nM; half-life [2]: 3.5 h; half-life [11]: > 5 h; EC50 [12]: 11 nM; fold change (FC) [3]: 2.1; half-life [13]: 8.8 h; EC50 [14]: 11 nM; EC50 [15]: 11 nM; IC50 (Cytochrome P450 2D6): > 30000 nM; bioavailability [16]: 54%
CO[C@@H](C(=O)O)c1c(C)nc2ccc(Br)cc2c1-c1ccc(Cl)cc1 | 47000 nM | – | – | IC50 [6]: 3100 nM
Cc1ccc2c(-c3ccc4c(c3Cl)CCCO4)c([C@H](OC(C)(C)C)C(=O)O)c(C)nc2c1 | 2 nM | 22 nM | – | fold change (FC) [3]: 83
Cc1nc2ccc(Br)cc2c(-c2ccc(Cl)cc2)c1[C@H](OC(C)(C)C)C(=O)O | 78 nM | 610 nM | 150 nM | Ratio EC50 [17]: 8
Cc1ccc(-c2c(CC(=O)O)c(C)nc3ccc(Br)cc23)cc1 | 20000 nM | – | – | IC50 [6]: 350 nM
Cc1nc2ccccc2c(-c2ccc(Cl)cc2)c1CC(=O)O | > 43000 nM | – | – | –
Cc1nc2ccc(Cl)cc2c(-c2ccccc2)c1CC(=O)O | > 40000 nM | – | – | –
Cc1ccc2c(-c3ccc4c(c3)CCCO4)c([C@H](OC(C)(C)C)C(=O)O)c(C)nc2c1 | 7 nM | 22 nM | – | half-life [2]: 1.1 h; fold change (FC) [3]: 66
Cc1ccc2c(-c3cccc4cccnc34)c([C@H](OC(C)(C)C)C(=O)O)c(C)nc2c1 | 34 nM | 300 nM | – | half-life [2]: > 5 h; fold change (FC) [3]: 4
CO[C@H](C(=O)O)c1c(C)nc2ccc(Br)cc2c1-c1ccc(Cl)cc1 | 450 nM | – | 4700 nM | IC50 [6]: 28 nM
COC(C(=O)O)c1c(C)nc2ccc(Br)cc2c1-c1ccc(Cl)cc1 (configuration not stated) | 990 nM | – | – | IC50 [6]: 40 nM
Cc1nc2ccc(F)cc2c(-c2ccc(Cl)cc2)c1[C@H](OC(C)(C)C)C(=O)O | 28 nM | 70 nM | 61 nM | –
Cc1nc2ccc(Br)cc2c(-c2ccc(Cl)cc2)c1[C@H](OC(C)C)C(=O)O | 130 nM | – | 280 nM | –
Cc1nc2ccc(Br)cc2c(-c2ccccc2)c1CC(=O)O | > 33000 nM | – | – | –
